A short description of test [1]: Inhibition of TNFalpha induced NF-kappaB activation in human 293 cells after 24 hrs by luciferase reporter gene assay. The test is classed as cell-based. To be noted: HEK293, 24 h. Summed up: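 Cells incubated 24 h with TNFα (20 ng/ml) and test compounds, PBS-washed, lysed 10 min, luciferase read. Screen at 20 µg/ml; active compounds then run as dose-response in duplicate. Values are % of TNFα-treated control; IC50 from five serial dilutions, mean of two experiments.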
Background: Reporter assays use an easily measured gene product as a stand-in for the process of interest.

For test [2], the target named is Prostaglandin G/H synthase 1 (Homo sapiens, UniProt P23219). The test is described as follows: Inhibition of COX1. In a few lines: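 Reaction in 100 mM Tris-HCl pH 8.0 containing 1 µM heme, 500 µM phenol and 300 µM epinephrine, with enough COX-1 to make 150 ng/ml PGE2. Started with arachidonic acid (10 µM final), 10 min at room temperature, stopped into indomethacin. PGE2 measured by ELISA against a PGE2 standard curve. Values are % of solvent control; IC50 from four serial dilutions, mean of two experiments.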
Chain of Prostaglandin G/H synthase 1 (P23219 whole entry): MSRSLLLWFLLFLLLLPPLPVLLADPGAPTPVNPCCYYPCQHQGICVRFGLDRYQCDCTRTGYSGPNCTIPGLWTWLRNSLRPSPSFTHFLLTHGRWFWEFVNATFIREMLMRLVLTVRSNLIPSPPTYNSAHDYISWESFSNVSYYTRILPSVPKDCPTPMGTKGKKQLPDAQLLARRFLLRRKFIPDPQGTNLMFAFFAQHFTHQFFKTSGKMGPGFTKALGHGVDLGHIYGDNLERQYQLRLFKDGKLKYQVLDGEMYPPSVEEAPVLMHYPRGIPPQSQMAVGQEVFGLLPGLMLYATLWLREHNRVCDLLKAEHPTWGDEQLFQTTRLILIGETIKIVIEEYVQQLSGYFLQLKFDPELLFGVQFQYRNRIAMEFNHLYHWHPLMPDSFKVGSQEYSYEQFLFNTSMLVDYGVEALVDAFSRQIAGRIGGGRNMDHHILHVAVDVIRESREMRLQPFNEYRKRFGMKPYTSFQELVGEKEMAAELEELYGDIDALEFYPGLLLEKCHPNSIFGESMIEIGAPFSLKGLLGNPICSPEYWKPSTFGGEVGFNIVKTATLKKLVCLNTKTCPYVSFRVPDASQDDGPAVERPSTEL

The target in test [3] is T1, Prostaglandin G/H synthase 2 (Homo sapiens, UniProt P35354).
T1 sequence (P35354 whole entry): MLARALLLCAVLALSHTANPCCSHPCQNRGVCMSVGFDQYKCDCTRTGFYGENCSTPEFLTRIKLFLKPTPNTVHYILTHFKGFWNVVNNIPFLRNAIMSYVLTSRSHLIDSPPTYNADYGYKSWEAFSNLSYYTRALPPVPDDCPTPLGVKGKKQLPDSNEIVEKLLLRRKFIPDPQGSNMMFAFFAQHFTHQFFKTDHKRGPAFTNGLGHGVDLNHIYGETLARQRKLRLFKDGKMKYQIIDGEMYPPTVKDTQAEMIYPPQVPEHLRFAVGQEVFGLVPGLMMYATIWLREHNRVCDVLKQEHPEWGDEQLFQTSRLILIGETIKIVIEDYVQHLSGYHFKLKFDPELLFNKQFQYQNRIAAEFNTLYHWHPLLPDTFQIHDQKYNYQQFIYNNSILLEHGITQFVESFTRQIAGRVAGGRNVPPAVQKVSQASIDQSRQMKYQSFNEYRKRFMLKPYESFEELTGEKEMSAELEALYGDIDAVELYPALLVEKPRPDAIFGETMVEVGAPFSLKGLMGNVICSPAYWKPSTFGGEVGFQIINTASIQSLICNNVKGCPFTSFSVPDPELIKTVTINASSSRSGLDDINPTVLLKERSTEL
The test can be described thus: Inhibition of COX2.

Data on 56 molecules can be found in ChEMBL document CHEMBL1140997 (Bioorg Med Chem, 2009).

The term IC50 denotes the concentration that gives 50% inhibition. A lower IC50 goes with greater potency in that assay.

In test [1], `COc1cc(/C=C/c2ccc(F)cc2)cc(OC)c1` yielded a concentration for half-maximal inhibition (IC50) of 37.5 µM. With `COc1cc(/C=C/c2ccc([N+](=O)[O-])cc2)cc(OC)c1`, the figures for the IC50 in test [2] and in test [3] were 10 µM and 5.94 µM, respectively. Turning to `COc1ccc(/C=C/c2ccc(O)c(O)c2)cc1`, the IC50 in test [1] came out at 12.2 µM. The same measure, in the same setting: in the case of `COc1ccc(/C=C/c2ccc(OC)c(OC)c2)cc1` it was 52 µM; in that of `Oc1ccc(/C=C/c2ccc(O)c(O)c2)cc1`, 12.7 µM. Take `COc1cc(/C=C(/c2ccc(F)cc2)C(F)(F)F)cc(OC)c1`: the IC50 worked out at 3 µM in test [2] and 39 µM in test [1]. With `CC/C(=C\c1ccc(C(F)(F)F)cc1)c1cc(O)cc(O)c1`, the 50% inhibitory concentration (IC50) in test [2] turned out to be 0.99 µM.

Regarding `C/C(=C\c1ccc(O)c(O)c1)c1ccc(Cl)cc1`, it took 37.5 µM to reach half-maximal inhibition in test [1] (IC50). This counts as double-digit micromolar. For `Oc1cc(O)cc(/C=C/c2ccc(F)cc2)c1`, the 50% inhibitory concentration (IC50) stood at 51.3 µM in test [2] and 52.1 µM in test [1]. `COc1ccc(/C=C/c2cccc(F)c2)cc1OC`: the IC50 came out at 3.2 µM in test [2] and 38.8 µM in test [1]. With `Oc1ccc(/C=C/c2cccc(F)c2)cc1O`, the figures for the half-maximal inhibitory concentration (IC50) in test [2] and in test [1] were 11.5 µM and 10.3 µM, respectively. Consider `C/C(=C\c1cc(O)cc(O)c1)c1cccc(F)c1`, for which the half-maximal inhibitory concentration (IC50) stood at 4.9 µM in test [2] and 2.54 µM in test [3].

For the molecule `CC/C(=C\c1ccc(N(C)C)cc1)c1cc(O)cc(O)c1`, the half-inhibitory concentration (IC50) in test [2] is 7.4 µM; in test [3], 2.2 µM. Turning to `CC/C(=C\c1cc(OC)cc(OC)c1)c1ccc(OC)c(OC)c1`, the IC50 in test [1] worked out at 27.2 µM. `CC/C(=C\c1cc(O)cc(O)c1)c1ccc(Cl)cc1`: the IC50 in test [2] stood at 11.6 µM; in test [1], 38.3 µM.

On to `CC/C(=C\c1cc(O)cc(O)c1)c1cccc(F)c1`, for which the concentration for half-maximal inhibition (IC50) in test [2] was 3.5 µM; in test [1] it was 25.7 µM; in test [3] it was 17.7 µM. For `CC/C(=C\c1cc(O)cc(O)c1)c1ccc(N(C)C)cc1`, the concentration for half-maximal inhibition (IC50) in test [2] is 30.5 µM; in test [3], 14.8 µM.

`COc1cc(/C=C/c2ccc3ccccc3c2)cc(OC)c1`: the IC50 in test [1] is 18.8 µM. Consider `COc1cccc(/C=C/c2ccc(OC)c(OC)c2)c1`, for which inhibition in test [1] was half-maximal at 17.3 µM (IC50). Still for that read-out and setting: in the case of `Oc1ccc(/C=C/c2ccc(F)cc2)cc1O` it was 17.9 µM.

In the case of `COc1ccc(/C=C/c2ccc(N(C)C)cc2)cc1OC`, 34.7 µM corresponded to half-maximal inhibition in test [1] (IC50).

For `C/C(=C\c1cc(O)cc(O)c1)c1ccc(O)cc1`, the IC50 in test [2] amounted to 1.9 µM; in test [3], 1.57 µM. Take `C/C(=C\c1cc(O)cc(O)c1)c1ccc(C(F)(F)F)cc1`: the IC50 was determined as 0.97 µM in test [2] and 34.2 µM in test [1]. `Oc1ccc(/C=C/c2ccc(C(F)(F)F)cc2)cc1O` yielded an IC50 in test [1] of 14.8 µM. On to `Oc1ccc(/C=C/c2ccc3ccccc3c2)cc1O`, for which the IC50 in test [1] amounted to 6.91 µM.

In test [1], `COc1ccc(/C(=C/c2cc(OC)cc(OC)c2)C(F)(F)F)cc1` registered an IC50 of 37.8 µM.

As for `COc1ccc(/C=C(/c2cc(OC)cc(OC)c2)C(F)(F)F)cc1`, the IC50 in test [2] came to 7.8 µM. Turning to `COc1ccc(/C(C)=C/c2cc(O)cc(O)c2)cc1`, the IC50 in test [2] stood at 12.4 µM; in test [1], 35.2 µM; in test [3] it was 16 µM. For `COc1ccc(/C(C)=C/c2cc(OC)cc(OC)c2)cc1`, the IC50 in test [1] amounted to 27.1 µM. On the same count and under the same terms, the result for `COc1ccc(/C(C)=C/c2ccc3ccccc3c2)cc1` reads 48.2 µM. `COc1ccc(/C(C)=C/c2cc(O)cc(O)c2)cc1OC`: the IC50 was found to be 11.4 µM in test [2] and 13.1 µM in test [1].

As for `C/C(=C\c1cc(O)cc(O)c1)c1ccc(Cl)cc1`, the concentration for half-maximal inhibition (IC50) in test [2] was determined as 5.3 µM; in test [1], 39.2 µM. In test [3], `C/C(=C\c1ccc(C(F)(F)F)cc1)c1ccc(O)c(O)c1` had an IC50 of 1.74 µM.

Consider `C/C(=C\c1ccc2ccccc2c1)c1cc(O)cc(O)c1`, for which, in test [1], the concentration for half-maximal inhibition (IC50) is 42.3 µM. In other words, the double-digit micromolar range. Take `Oc1cc(O)cc(/C=C/c2ccc3ccccc3c2)c1`: the 50% inhibitory concentration (IC50) in test [2] was determined as 18.4 µM. Regarding `C/C(=C\c1ccc(C(F)(F)F)cc1)c1cc(O)cc(O)c1`, inhibition in test [2] was half-maximal at 10.9 µM (IC50). Compared with the last molecule, the IC50 is about 1.7-fold lower. Still for that read-out and setting: in the case of `CC/C(=C\c1cccc(F)c1)c1cc(O)cc(O)c1` it was 5.4 µM. For `C/C(=C\c1ccc(N(C)C)cc1)c1cc(O)cc(O)c1`, the values for the IC50 in test [2] and in test [3] were 10.7 µM and 1.74 µM, respectively.

In test [1], `COc1cc(/C=C(/c2cccc(C(F)(F)F)c2)C(F)(F)F)cc(OC)c1` yielded a half-maximal inhibitory concentration (IC50) of 31.9 µM. Same read-out and setting: in the case of `COc1ccc(/C=C(/c2cccc(C(F)(F)F)c2)C(F)(F)F)cc1OC` it was 25.5 µM. `Oc1cc(O)cc(/C=C/c2cccc(F)c2)c1`: the half-maximal inhibitory concentration (IC50) in test [2] was determined as 16.5 µM; in test [3] it was 0.82 µM. For the molecule `Oc1cc(O)cc(/C=C/c2ccc(C(F)(F)F)cc2)c1`, the concentration for half-maximal inhibition (IC50) worked out at 29.7 µM in test [2] and 12.9 µM in test [1]. Take `O=[N+]([O-])c1ccc(/C=C/c2cc(O)cc(O)c2)cc1`: the concentration for half-maximal inhibition (IC50) was 2.2 µM in test [2] and 31.6 µM in test [3].

`CN(C)c1ccc(/C=C/c2cc(O)cc(O)c2)cc1` registered a half-maximal inhibitory concentration (IC50) in test [2] of 17.8 µM.

With `C/C(=C\c1ccc(C(F)(F)F)cc1)c1ccc(O)cc1`, the IC50 in test [2] turned out to be 36.3 µM; in test [3], 0.47 µM.

As for `C/C(=C\c1ccc(O)cc1)c1cc(O)cc(O)c1`, the figures for the half-inhibitory concentration (IC50) in test [2], in test [1] and in test [3] were 1.9 µM, 26.2 µM and 1.78 µM, respectively. For the molecule `COc1ccc(/C=C(\C)c2cc(O)cc(O)c2)cc1OC`, the results for the half-inhibitory concentration (IC50) in test [2] and in test [3] were 10.6 µM and 12.8 µM, respectively. `C/C(=C\c1ccc(O)c(O)c1)c1ccc(O)cc1`: the IC50 in test [1] was 21.3 µM.

In the case of `COc1cc(/C=C(\C)c2ccc(C(F)(F)F)cc2)cc(OC)c1`, inhibition in test [2] was half-maximal at 32.6 µM (IC50). That is a double-digit micromolar value. Same read-out and setting: the result for `C/C(=C\c1cccc(F)c1)c1cc(O)cc(O)c1` reads 10.5 µM. Turning to `CC/C(=C\c1cc(O)cc(O)c1)c1ccc2ccccc2c1`, the IC50 in test [2] is 0.17 µM; in test [3] it was 3.3 µM. In turn, `CC/C(=C\c1ccc(OC)c(OC)c1)c1cc(O)cc(O)c1` had a half-inhibitory concentration (IC50) in test [2] of 9.7 µM.

With `COc1cc(/C=C/c2ccc(O)cc2)cc(OC)c1` [PTEROSTILBENE], the values for the IC50 in test [2], in test [1] and in test [3] were 0.7 µM, 19.5 µM and 0.82 µM, respectively. In the case of `COc1ccc(/C=C/c2cc(O)cc(O)c2)cc1` [RESVERATROL 4'-METHYL ETHER], the IC50 was determined as 25.8 µM in test [2] and 19.6 µM in test [3]. For the molecule `Oc1ccc(/C=C/c2cc(O)cc(O)c2)cc1` [RESVERATROL], the midpoint of inhibition in test [1], the IC50, lay at 16.1 µM. This lies in the double-digit micromolar range.

Turning to `COc1ccc(/C=C/c2cc(OC)cc(OC)c2)cc1` [TRISMETHOXYRESVERATROL], 28.3 µM corresponded to half-maximal inhibition in test [1] (IC50).
